Reference: ChEMBL document CHEMBL1157468, “Design, synthesis, and testing of non-nephrotoxic desazadesferrithiocin polyether analogues” (J Med Chem, 2008)

Key:
Rattus norvegicus [1] = assay: Iron-clearing efficiency in non-iron-overloaded Sprague-Dawley rat at 150 umol/kg, po after 24 hrs relative to control; assay type: functional
Outline: (§1)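 Male Sprague–Dawley rats (400–450 g), not iron-loaded and bile duct-cannulated, got one dose of 50, 150 or 300 µmol/kg po, or 300 µmol/kg sc. Vehicle was water or the monosodium salt. Bile was collected every 3 h for 24 h and urine at 24 h. Iron was measured by atomic absorption. Efficiency was treated minus control iron excretion, divided by theoretical output (2:1 ligand:iron), as a percent; mean ± SEM.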

Rattus norvegicus [2] = assay: Iron-clearing efficiency in non-iron-overloaded Sprague-Dawley rat at 50 umol/kg, po after 24 hrs relative to control; assay type: functional; outline: as §1
Rattus norvegicus [3] = assay: Iron-clearing efficiency in non-iron-overloaded Sprague-Dawley rat bile assessed as iron excretion at 300 umol/kg, po; assay type: functional; outline: as §1
Rattus norvegicus [4] = assay: Iron-clearing efficiency in non-iron-overloaded Sprague-Dawley rat bile assessed as iron excretion at 150 umol/kg, po; assay type: functional; outline: as §1
Rattus norvegicus [5] = assay: Iron-clearing efficiency in non-iron-overloaded Sprague-Dawley rat bile assessed as iron excretion at 50 umol/kg, po; assay type: functional; outline: as §1
Rattus norvegicus [6] = assay: Iron-clearing efficiency in non-iron-overloaded Sprague-Dawley rat at 300 umol/kg, sc after 24 hrs relative to control; assay type: functional; outline: as §1
Sapajus apella [7] = assay: Iron-clearing efficiency in iron-overloaded Cebus apella at 150 umol/kg, po after 2 days relative to control; assay type: functional
Outline: (§2)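 Monkeys (Cebus apella, 3.5–4 kg) were iron-loaded to about 500 mg Fe/kg with iv iron dextran and rested at least 60 days. They then got one 150 µmol/kg dose, po or sc. Feces and urine were collected every 24 h from 4 days before to 5 days after dosing, and iron was measured by flame atomic absorption. Efficiency was the 2-day post-drug iron minus the 4-day pre-drug baseline, divided by theoretical output (2:1 ligand:iron); mean ± SEM.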

Sapajus apella [8] = assay: Iron-clearing efficiency in iron-overloaded Cebus apella at 150 umol/kg, sc after 2 days relative to control; assay type: functional; outline: as §2
Rattus norvegicus [9] = assay: Toxicity in iron-overloaded Sprague-Dawley rat assessed as survival at 75 umol/kg/day, po after 28 days by non-renal perfusion protocol; assay type: organism-based; conditions: in vivo, 672 h
Outline: (§3)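 Male Sprague–Dawley rats were iron-loaded with ip iron dextran, 105 mg/kg/dose × 4 over two weeks, then given two weeks to equilibrate (about 350 mg Fe/kg). They received oral gavage once daily for 28 days in the afternoon, unfasted, six per group, with age-matched controls. Euthanasia was 24 h after the last dose. Survival was recorded, and kidney and bone marrow were sent for histopathology.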

Rattus norvegicus [10] = assay: Toxicity in iron-overloaded Sprague-Dawley rat assessed as survival at 150 umol/kg/day, po after 28 days by non-renal perfusion protocol; assay type: organism-based; conditions: in vivo, 672 h; outline: as §3
Rattus norvegicus [11] = assay: Toxicity in iron-overloaded Sprague-Dawley rat assessed as survival at 300 umol/kg/day, po after 28 days by non-renal perfusion protocol; assay type: organism-based; conditions: in vivo, 672 h; outline: as §3
Rattus norvegicus [12] = assay: Toxicity in non-iron-overloaded Sprague-Dawley rat assessed as survival at 75 umol/kg/day, po after 28 days by non-renal perfusion protocol; assay type: organism-based; conditions: in vivo, 672 h
Outline: (§4)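 Male Sprague–Dawley rats with normal iron stores, unfasted, received oral gavage once daily in the afternoon for 28 days, six per group, with age-matched untreated controls. Euthanasia was 24 h after the last dose. Survival was recorded over the dosing period, and kidney and bone marrow were examined histopathologically.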

Rattus norvegicus [13] = assay: Toxicity in non-iron-overloaded Sprague-Dawley rat assessed as survival at 150 umol/kg/day, po after 28 days by non-renal perfusion protocol; assay type: organism-based; conditions: in vivo, 672 h; outline: as §4
Rattus norvegicus [14] = assay: Toxicity in non-iron-overloaded Sprague-Dawley rat assessed as survival at 300 umol/kg/day, po after 28 days by non-renal perfusion protocol; assay type: organism-based; conditions: in vivo, 672 h; outline: as §4
Rattus norvegicus [15] = assay: Nephrotoxicity in Sprague-Dawley rat assessed as heavy vacuolized renal tubules at […] for 7 days by renal perfusion studies; assay type: toxicity, organism-based; conditions: in vivo, 168 h, in the assay text read “237 umol/kg” for “273 umol/kg”
Outline: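 Male Sprague–Dawley rats (200–250 g), fasted overnight, got 237 µmol/kg/dose po twice daily (474 µmol/kg/day) for 7 days and were fed about 3 h post-drug. Untreated age-matched rats were controls. One day post-drug, under pentobarbital, kidneys were perfusion-fixed with glutaraldehyde in Tyrode's buffer and embedded in TAAB. 500 nm sections were stained with toluidine blue and examined by light microscopy at 400×.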

Liver [16] = assay: Biodistribution in Sprague-Dawley rat liver assessed per gram tissue wet weight at 300 umol/kg, sc after 1 hr; assay type: ADME, organism-based; conditions: in vivo
Liver [17] = assay: Biodistribution in Sprague-Dawley rat liver assessed per gram tissue wet weight at 300 umol/kg, po after 1 hr; assay type: ADME, organism-based; conditions: in vivo
Outline: (§5)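 Male Sprague–Dawley rats (250–350 g) got one 300 µmol/kg dose, po or sc. Vehicle was water or the monosodium salt (free acid plus 1 equiv NaOH). Three rats per time point were euthanized by CO2 at 1, 2 or 4 h. Plasma came from citrated cardiac blood; liver, kidney, heart and pancreas were removed. Drug levels were measured by HPLC with UV detection at 310 nm against linear calibration curves (detection limit 0.25 µM).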

Liver [18] = assay: Biodistribution in Sprague-Dawley rat liver assessed per gram tissue wet weight at 300 umol/kg, sc after 2 hrs; assay type: ADME, organism-based; conditions: in vivo
Liver [19] = assay: Biodistribution in Sprague-Dawley rat liver assessed per gram tissue wet weight at 300 umol/kg, po after 2 hrs; assay type: ADME, organism-based; conditions: in vivo; outline: as §5
Liver [20] = assay: Biodistribution in Sprague-Dawley rat liver assessed per gram tissue wet weight at 300 umol/kg, sc after 4 hrs; assay type: ADME, organism-based; conditions: in vivo
Liver [21] = assay: Biodistribution in Sprague-Dawley rat liver assessed per gram tissue wet weight at 300 umol/kg, po after 4 hrs; assay type: ADME, organism-based; conditions: in vivo; outline: as §5
Kidney [22] = assay: Biodistribution in Sprague-Dawley rat kidney assessed per gram tissue wet weight at 300 umol/kg, sc after 1 hr; assay type: ADME, organism-based; conditions: in vivo
Kidney [23] = assay: Biodistribution in Sprague-Dawley rat kidney assessed per gram tissue wet weight at 300 umol/kg, po after 1 hr; assay type: ADME, organism-based; conditions: in vivo; outline: as §5
Kidney [24] = assay: Biodistribution in Sprague-Dawley rat kidney assessed per gram tissue wet weight at 300 umol/kg, sc after 2 hrs; assay type: ADME, organism-based; conditions: in vivo
Kidney [25] = assay: Biodistribution in Sprague-Dawley rat kidney assessed per gram tissue wet weight at 300 umol/kg, po after 2 hrs; assay type: ADME, organism-based; conditions: in vivo; outline: as §5
Kidney [26] = assay: Biodistribution in Sprague-Dawley rat kidney assessed per gram tissue wet weight at 300 umol/kg, sc after 4 hrs; assay type: ADME, organism-based; conditions: in vivo
Kidney [27] = assay: Biodistribution in Sprague-Dawley rat kidney assessed per gram tissue wet weight at 300 umol/kg, po after 4 hrs; assay type: ADME, organism-based; conditions: in vivo; outline: as §5
Heart [28] = assay: Biodistribution in Sprague-Dawley rat heart assessed per gram tissue wet weight at 300 umol/kg, sc after 1 hr; assay type: ADME, organism-based; conditions: in vivo
Heart [29] = assay: Biodistribution in Sprague-Dawley rat heart assessed per gram tissue wet weight at 300 umol/kg, po after 1 hr; assay type: ADME, organism-based; conditions: in vivo; outline: as §5
Heart [30] = assay: Biodistribution in Sprague-Dawley rat heart assessed per gram tissue wet weight at 300 umol/kg, sc after 2 hrs; assay type: ADME, organism-based; conditions: in vivo
Heart [31] = assay: Biodistribution in Sprague-Dawley rat heart assessed per gram tissue wet weight at 300 umol/kg, po after 2 hrs; assay type: ADME, organism-based; conditions: in vivo; outline: as §5
Heart [32] = assay: Biodistribution in Sprague-Dawley rat heart assessed per gram tissue wet weight at 300 umol/kg, sc after 4 hrs; assay type: ADME, organism-based; conditions: in vivo
Pancreas [33] = assay: Biodistribution in Sprague-Dawley rat pancreas assessed per gram tissue wet weight at 300 umol/kg, sc after 1 hr; assay type: ADME, organism-based; conditions: in vivo
Pancreas [34] = assay: Biodistribution in Sprague-Dawley rat pancreas assessed per gram tissue wet weight at 300 umol/kg, po after 1 hr; assay type: ADME, organism-based; conditions: in vivo; outline: as §5
Pancreas [35] = assay: Biodistribution in Sprague-Dawley rat pancreas assessed per gram tissue wet weight at 300 umol/kg, sc after 2 hrs; assay type: ADME, organism-based; conditions: in vivo
Pancreas [36] = assay: Biodistribution in Sprague-Dawley rat pancreas assessed per gram tissue wet weight at 300 umol/kg, po after 2 hrs; assay type: ADME, organism-based; conditions: in vivo; outline: as §5
Pancreas [37] = assay: Biodistribution in Sprague-Dawley rat pancreas assessed per gram tissue wet weight at 300 umol/kg, sc after 4 hrs; assay type: ADME, organism-based; conditions: in vivo
Pancreas [38] = assay: Biodistribution in Sprague-Dawley rat pancreas assessed per gram tissue wet weight at 300 umol/kg, po after 4 hrs; assay type: ADME, organism-based; conditions: in vivo; outline: as §5
Plasma [39] = assay: Biodistribution in Sprague-Dawley rat plasma at 300 umol/kg, sc after 1 hr; assay type: ADME, organism-based; conditions: in vivo
Plasma [40] = assay: Biodistribution in Sprague-Dawley rat plasma at 300 umol/kg, po after 1 hr; assay type: ADME, organism-based; conditions: in vivo; outline: as §5
Plasma [41] = assay: Biodistribution in Sprague-Dawley rat plasma at 300 umol/kg, sc after 2 hrs; assay type: ADME, organism-based; conditions: in vivo
Plasma [42] = assay: Biodistribution in Sprague-Dawley rat plasma at 300 umol/kg, po after 2 hrs; assay type: ADME, organism-based; conditions: in vivo; outline: as §5
Plasma [43] = assay: Biodistribution in Sprague-Dawley rat plasma at 300 umol/kg, sc after 4 hrs; assay type: ADME, organism-based; conditions: in vivo
Plasma [44] = assay: Biodistribution in Sprague-Dawley rat plasma at 300 umol/kg, po after 4 hrs; assay type: ADME, organism-based; conditions: in vivo; outline: as §5

COCCOCCOCCOc1cccc(C2=N[C@@](C)(C(=O)O)CS2)c1O [DEFERITAZOLE]
Activity (Rattus norvegicus [1]): 18.7%
Activity (Rattus norvegicus [2]): 20.7%
Activity (Rattus norvegicus [3]): >95%
Activity (Rattus norvegicus [4]): >95%
Activity (Rattus norvegicus [5]): >95%
Activity (Rattus norvegicus [6]): 13.4%
Activity (Sapajus apella [7]): 23%
Activity (Sapajus apella [8]): 21.5%
Activity (Rattus norvegicus [9]): Non-toxic
Activity (Rattus norvegicus [10]): Non-toxic
Activity (Rattus norvegicus [11]): Non-toxic
Activity (Rattus norvegicus [12]): Non-toxic
Activity (Rattus norvegicus [13]): Non-toxic
Activity (Rattus norvegicus [14]): Non-toxic
Activity (Rattus norvegicus [15]): Non-toxic
Drug uptake (Liver [16]): 318 nmol/g
Drug uptake (Liver [17]): 234 nmol/g
Drug uptake (Liver [18]): 193 nmol/g
Drug uptake (Liver [19]): 151 nmol/g
Drug uptake (Liver [20]): 168 nmol/g
Drug uptake (Liver [21]): 87 nmol/g
Drug uptake (Kidney [22]): 259 nmol/g
Drug uptake (Kidney [23]): 150 nmol/g
Drug uptake (Kidney [24]): 145 nmol/g
Drug uptake (Kidney [25]): 48 nmol/g
Drug uptake (Kidney [26]): 90 nmol/g
Drug uptake (Kidney [27]): 15 nmol/g
Drug uptake (Heart [28]): 16 nmol/g
Drug uptake (Heart [29]): 9 nmol/g
Drug uptake (Heart [30]): 8 nmol/g
Drug uptake (Heart [31]): 4 nmol/g
Drug uptake (Heart [32]): 6 nmol/g
Drug uptake (Pancreas [33]): 22 nmol/g
Drug uptake (Pancreas [34]): 9 nmol/g
Drug uptake (Pancreas [35]): 30 nmol/g
Drug uptake (Pancreas [36]): 24 nmol/g
Drug uptake (Pancreas [37]): 12 nmol/g
Drug uptake (Pancreas [38]): 6 nmol/g
Drug uptake (Plasma [39]): 46 nmol/g
Drug uptake (Plasma [40]): 26 nmol/g
Drug uptake (Plasma [41]): 24 nmol/g
Drug uptake (Plasma [42]): 9 nmol/g
Drug uptake (Plasma [43]): 13 nmol/g
Drug uptake (Plasma [44]): 2 nmol/g
